From ChEMBL document CHEMBL1125601, “Comparative molecular field analysis of some clodronic acid esters” (J Med Chem, 1991)

Tests used:
[1] = Partition coefficient (logP); assay type: physicochemical; settings: octanol/water
Summary of the method: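 Shake-flask partition: 200 mg ester dissolved in 4 mL pH 7.4 phosphate buffer or 1-octanol (each saturated with the other), the opposite phase (4 mL) added, shaken 1 h, left overnight, then centrifuged. Both phases were assayed by capillary GC with nitrogen-phosphorus detection.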

[2] = Bioavailability in rat as ratio of unchanged drug excreted in the urine after p.o dosing to that following i.v. administration; assay type: ADME, organism-based; settings: po
Summary of the method: (§1)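 Sprague-Dawley male rats given clodronate esters at 100 μmol/kg orally and intravenously, three animals per dose level and route. Unchanged drug was measured by capillary GC with nitrogen-phosphorus detection. F = (cumulative oral urinary amount × iv dose)/(cumulative iv urinary amount × oral dose).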

Mus musculus [3] = organism: Mus musculus; assay: In vitro inhibition of bone resorption tested in mouse calvarial resorption assay by measuring release of 45Ca from labelled bones; assay type: functional; design: concentration or dose not given beside the values
Summary of the method: (§2)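 Mouse calvarial pieces prelabelled with 45Ca, cultured 72 h with PTH (10 nmol/l) plus ester at 100 μmol/l. Calcium release was measured and expressed as percent of control, the control being PTH-stimulated bones without bisphosphonate.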

Mus musculus [4] = organism: Mus musculus; assay: In vitro inhibition of bone resorption tested in mouse calvarial resorption assay by measuring release of 45Ca from labelled bones; expressed as logit inhibition resorption; assay type: functional; summary of the method: as §2
Rattus norvegicus [5] = organism: Rattus norvegicus; assay: Bioavailability of compound was determined from urinary excretion data in rat, expressed as log; assay type: ADME, organism-based, Urine; settings: in vivo; summary of the method: as §1
Rattus norvegicus [6] = assay: In vivo inhibition of bone resorption tested in rat resorption assay measured at dose of 150 umol/kg after iv administration
Rattus norvegicus [7] = assay: In vivo inhibition of bone resorption tested in rat resorption assay measured at dose of 150 umol/kg after iv administration, expressed as log
Mus musculus [8] = organism: Mus musculus; assay: In vitro inhibition of bone resorption tested in mouse calvarial resorption assay by measuring release of 45Ca from labelled bones; expressed as logit inhibition response; assay type: functional; summary of the method: as §2

Structure (SMILES)	logP ([1]; read-out: logP)	bioavailability [2] [%]	Inhibition (Mus musculus [3]) [%]	Logit_p(conc) (Mus musculus [4])	Logit bioavailability (Rattus norvegicus [5])	Delta Ca (Rattus norvegicus [6]) [mM]	Log 1/delta/Ca (Rattus norvegicus [7])	logP [1]	Inhibition (Mus musculus [4]) [%]	Logit_p(conc) (Mus musculus [8])
CC(C)OP(=O)(OC(C)C)C(Cl)(Cl)P(=O)(OC(C)C)OC(C)C	2.89	32.1	17.5	3.32	3.67	1.54	2.81	–	–	–
CCOP(=O)(O)C(Cl)(Cl)P(=O)(O)O	–	37.9	–	–	3.79	0.77	3.11	-5.44	15.4	3.26
CCOP(=O)(O)C(Cl)(Cl)P(=O)(O)OCC	-3.96	34	12.3	3.15	3.71	1.05	2.98	–	–	–
CC(C)OP(=O)(O)C(Cl)(Cl)P(=O)(O)OC(C)C	-2.96	1.9	8	2.93	2.3	1.09	2.96	–	–	–
CC(C)OP(=O)(O)C(Cl)(Cl)P(=O)(O)O	-3.24	3.6	11.8	3.12	2.57	1.27	2.9	–	–	–
CCCCCCOP(=O)(O)C(Cl)(Cl)P(=O)(O)O	-2.75	17.9	21.1	3.42	3.4	–	–	–	–	–
CC(C)OP(=O)(OC(C)C)C(Cl)(Cl)P(=O)(O)O	-3.56	13.6	0.8	1.3	3.19	1.25	2.9	–	–	–
CCCCCCOP(=O)(OCCCCCC)C(Cl)(Cl)P(=O)(O)O	-0.15	7.6	15.1	3.25	2.91	0.93	3.03	–	–	–
CCOP(=O)(O)C(Cl)(Cl)P(=O)(OCC)OCC	-2.37	7	14.7	3.23	2.88	0.7	3.15	–	–	–
CCOP(=O)(OCC)C(Cl)(Cl)P(=O)(OCC)OCC	1.31	5	18.8	3.36	2.72	1.52	2.81	–	–	–
CCCCCCOP(=O)(O)C(Cl)(Cl)P(=O)(O)OCCCCCC	-0.64	31	20.5	3.41	3.65	1.43	2.84	–	–	–
CCCCCCOP(=O)(O)C(Cl)(Cl)P(=O)(OCCCCCC)OCCCCCC	4.89	–	58	4.31	–	–	–	–	–	–
CC(C)OP(=O)(O)C(Cl)(Cl)P(=O)(OC(C)C)OC(C)C	-0.95	1.9	7.4	2.9	2.28	1.51	2.82	–	–	–
